Experimental data: ChEMBL document CHEMBL1130149, “Medetomidine analogs as alpha 2-adrenergic ligands. 3. Synthesis and biological evaluation of a new series of medetomidine analogs and their potential binding interactions with alpha 2-adrenoceptors involving a "methyl pocket"” (J Med Chem, 1997)

What was measured:
[1] = target: Adrenergic receptor alpha (Rattus norvegicus) (UniProt P15823+P23944+P43140+P22086+P19328+P22909); assay: Relative affinity for Alpha 2 over Alpha 1 adrenergic receptors; format: protein assay
[2] = target: T1, Adrenergic receptor alpha-1 (Rattus norvegicus, UniProt P15823+P23944+P43140); assay: Displacement of [3H]-prazosin from Alpha-1 adrenergic receptor of rat brain membranes; format: cell membranes, Membrane
T1 sequence (P15823 whole entry): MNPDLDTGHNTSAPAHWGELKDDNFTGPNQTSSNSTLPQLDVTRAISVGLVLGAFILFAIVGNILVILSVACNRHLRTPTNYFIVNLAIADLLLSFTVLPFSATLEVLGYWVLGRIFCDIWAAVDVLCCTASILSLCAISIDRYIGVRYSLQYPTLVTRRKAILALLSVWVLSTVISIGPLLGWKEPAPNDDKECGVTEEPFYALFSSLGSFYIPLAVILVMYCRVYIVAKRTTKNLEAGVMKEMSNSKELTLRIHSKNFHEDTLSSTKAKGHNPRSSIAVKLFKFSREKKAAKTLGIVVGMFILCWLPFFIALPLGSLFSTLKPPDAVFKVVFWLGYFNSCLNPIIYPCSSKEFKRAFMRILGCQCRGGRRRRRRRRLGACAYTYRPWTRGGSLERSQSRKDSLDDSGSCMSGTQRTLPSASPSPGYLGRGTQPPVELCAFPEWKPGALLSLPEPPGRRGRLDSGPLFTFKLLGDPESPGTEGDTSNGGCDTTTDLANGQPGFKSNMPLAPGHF
T1 sequence (P23944 whole entry): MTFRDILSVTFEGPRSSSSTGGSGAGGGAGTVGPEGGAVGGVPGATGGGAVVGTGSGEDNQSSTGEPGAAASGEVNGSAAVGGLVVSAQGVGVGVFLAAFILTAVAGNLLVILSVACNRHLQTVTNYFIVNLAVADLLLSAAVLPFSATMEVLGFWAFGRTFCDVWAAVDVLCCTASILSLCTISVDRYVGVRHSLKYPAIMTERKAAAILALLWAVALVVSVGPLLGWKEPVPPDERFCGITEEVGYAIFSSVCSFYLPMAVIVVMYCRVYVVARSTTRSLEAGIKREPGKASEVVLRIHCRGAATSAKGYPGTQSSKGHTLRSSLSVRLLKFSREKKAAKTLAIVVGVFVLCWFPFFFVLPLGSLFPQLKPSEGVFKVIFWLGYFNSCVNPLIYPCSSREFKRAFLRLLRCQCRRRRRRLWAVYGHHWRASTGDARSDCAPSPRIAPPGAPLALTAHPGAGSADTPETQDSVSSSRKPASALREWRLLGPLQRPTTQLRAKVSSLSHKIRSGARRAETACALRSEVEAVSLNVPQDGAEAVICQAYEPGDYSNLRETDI
T1 sequence (P43140 whole entry): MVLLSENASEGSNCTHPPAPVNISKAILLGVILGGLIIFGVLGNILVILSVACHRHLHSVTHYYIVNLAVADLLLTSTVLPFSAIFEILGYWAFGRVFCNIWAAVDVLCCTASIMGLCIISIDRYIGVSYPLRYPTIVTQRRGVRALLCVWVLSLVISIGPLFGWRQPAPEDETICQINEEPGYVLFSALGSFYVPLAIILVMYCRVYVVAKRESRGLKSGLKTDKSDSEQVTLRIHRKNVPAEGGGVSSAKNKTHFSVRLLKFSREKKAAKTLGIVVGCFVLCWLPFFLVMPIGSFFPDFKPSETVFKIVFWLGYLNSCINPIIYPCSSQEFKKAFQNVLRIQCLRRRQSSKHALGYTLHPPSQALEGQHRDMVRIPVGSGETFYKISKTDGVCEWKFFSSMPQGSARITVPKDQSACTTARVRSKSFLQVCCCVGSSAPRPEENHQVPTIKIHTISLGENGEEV
Method in brief: (§1)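 Rat brain membrane fractions incubated with 0.1 nM [3H]prazosin for α1 sites. Nonspecific binding defined with 10 μM phentolamine. IC50 (analog concentration reducing specific binding by 50%) converted to Ki by Ki = IC50(1 + [L]/Kd), where [L] is the radioligand concentration and Kd its equilibrium dissociation constant.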

[3] = target: T2, Adrenergic receptor alpha-2 (Rattus norvegicus, UniProt P22086+P19328+P22909); assay: Displacement of [3H]rauwolscine from Alpha-2 adrenergic receptor of rat brain membranes; format: cell membranes, Membrane
T2 sequence (P22086 whole entry): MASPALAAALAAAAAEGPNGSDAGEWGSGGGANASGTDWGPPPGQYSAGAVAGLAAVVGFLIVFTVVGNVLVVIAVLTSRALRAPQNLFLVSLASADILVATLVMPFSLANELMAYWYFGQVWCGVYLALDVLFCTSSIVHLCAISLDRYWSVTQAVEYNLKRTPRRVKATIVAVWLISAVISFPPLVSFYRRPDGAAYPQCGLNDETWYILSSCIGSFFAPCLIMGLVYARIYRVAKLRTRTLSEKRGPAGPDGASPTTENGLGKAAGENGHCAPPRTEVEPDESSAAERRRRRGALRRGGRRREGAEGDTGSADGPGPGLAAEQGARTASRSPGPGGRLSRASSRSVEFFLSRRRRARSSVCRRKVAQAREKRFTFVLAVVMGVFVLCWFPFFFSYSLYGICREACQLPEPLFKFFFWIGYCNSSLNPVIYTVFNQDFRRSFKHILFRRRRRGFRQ
T2 sequence (P19328 whole entry): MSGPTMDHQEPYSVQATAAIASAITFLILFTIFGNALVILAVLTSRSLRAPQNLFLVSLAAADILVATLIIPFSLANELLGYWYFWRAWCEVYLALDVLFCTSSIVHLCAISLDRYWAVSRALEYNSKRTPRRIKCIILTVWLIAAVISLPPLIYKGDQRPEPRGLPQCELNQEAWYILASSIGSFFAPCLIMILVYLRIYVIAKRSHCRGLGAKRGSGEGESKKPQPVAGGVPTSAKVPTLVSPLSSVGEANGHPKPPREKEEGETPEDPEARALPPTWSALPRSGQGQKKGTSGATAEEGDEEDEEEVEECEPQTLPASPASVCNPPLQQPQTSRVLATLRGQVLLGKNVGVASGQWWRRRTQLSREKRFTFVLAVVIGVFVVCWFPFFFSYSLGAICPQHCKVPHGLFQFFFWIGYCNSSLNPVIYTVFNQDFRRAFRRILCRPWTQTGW
T2 sequence (P22909 whole entry): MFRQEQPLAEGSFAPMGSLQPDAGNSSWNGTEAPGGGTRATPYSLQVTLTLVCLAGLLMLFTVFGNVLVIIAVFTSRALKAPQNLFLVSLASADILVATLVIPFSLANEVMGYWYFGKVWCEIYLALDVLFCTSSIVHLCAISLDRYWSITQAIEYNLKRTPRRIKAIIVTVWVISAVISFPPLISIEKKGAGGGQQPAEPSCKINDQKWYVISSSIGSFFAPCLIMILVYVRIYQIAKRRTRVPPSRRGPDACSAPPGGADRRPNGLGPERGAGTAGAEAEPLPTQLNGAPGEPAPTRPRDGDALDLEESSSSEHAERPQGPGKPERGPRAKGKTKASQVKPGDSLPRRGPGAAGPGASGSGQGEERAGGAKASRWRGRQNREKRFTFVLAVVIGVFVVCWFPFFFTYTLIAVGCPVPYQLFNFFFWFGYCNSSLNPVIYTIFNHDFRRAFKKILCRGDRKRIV
Method in brief: as §1, with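 “0.2” for “0.1”, “[3H]rauwolscine” for “[3H]prazosin”, “α2” for “α1”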

SMILES	Selectivity [1]	Ki [2]	Ki [3]
COc1cccc2c1CCCC2c1c[nH]cn1 (stereo not given)	2.48	243 nM	98 nM
Oc1cccc2c1CCCC2c1c[nH]cn1 (stereo not given)	2.01	126 nM	63 nM
C1=C(c2c[nH]cn2)c2cccc(OCc3ccccc3)c2CC1	3.09	8250 nM	2670 nM
COc1cccc2c1CCC=C2c1c[nH]cn1	2.1	2970 nM	1420 nM
Cc1cccc2c1CCCC2c1c[nH]cn1 (stereo not given)	2.01	191 nM	95 nM
COc1ccc2c(c1)C(c1c[nH]cn1)=CCC2	9.03	14200 nM	1570 nM
Cc1cccc(C(C)c2c[nH]cn2)c1C (stereo not given)	44.4		
Cc1cccc2c1CCC2c1c[nH]cn1 (stereo not given)	8.29	73 nM	8.8 nM
COc1ccc2c(c1)CCCC2c1c[nH]cn1 (stereo not given)	1.17	198 nM	169 nM
COc1ccc2c(c1)C(c1c[nH]cn1)CCC2 (stereo not given)	8.81	1770 nM	201 nM
Cc1cc(C)c2c(c1)C(c1c[nH]cn1)=CCC2	12.8	2960 nM	232 nM
Cc1cccc2c1CCC=C2c1c[nH]cn1	32	992 nM	31 nM
COc1ccc2c(c1)CCC=C2c1c[nH]cn1	2.81	1630 nM	580 nM
Cc1cc(C)c2c(c1)C(c1c[nH]cn1)CCC2 (stereo not given)	1.27	131 nM	103 nM
